# What was measured:
# Mus musculus [1] = organism: Mus musculus; experiment: Mouse Acetylcholine-induced Abdominal Irritant Test activity (MAIT); assay type: functional; conditions: Abdomen
# In short: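 Male CD-1 mice, 18-24 g, fed ad libitum until testing. Compound or vehicle given orally by gavage; at set intervals afterwards, acetylcholine bromide 5.5 mg/kg i.p. Mice observed in bell jars for a single abdominal response; % antinociception per dose taken from responder counts. ED50 with 95% confidence limits by Litchfield-Wilcoxon probit analysis, including a chi-square test for linearity.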
# [2] = molecular target: T1, Adrenergic receptor alpha-2 (Rattus norvegicus, UniProt P22086+P19328+P22909); experiment: In vitro binding affinity against alpha-2 adrenergic receptor in rat
# T1 sequence (P22086 whole entry): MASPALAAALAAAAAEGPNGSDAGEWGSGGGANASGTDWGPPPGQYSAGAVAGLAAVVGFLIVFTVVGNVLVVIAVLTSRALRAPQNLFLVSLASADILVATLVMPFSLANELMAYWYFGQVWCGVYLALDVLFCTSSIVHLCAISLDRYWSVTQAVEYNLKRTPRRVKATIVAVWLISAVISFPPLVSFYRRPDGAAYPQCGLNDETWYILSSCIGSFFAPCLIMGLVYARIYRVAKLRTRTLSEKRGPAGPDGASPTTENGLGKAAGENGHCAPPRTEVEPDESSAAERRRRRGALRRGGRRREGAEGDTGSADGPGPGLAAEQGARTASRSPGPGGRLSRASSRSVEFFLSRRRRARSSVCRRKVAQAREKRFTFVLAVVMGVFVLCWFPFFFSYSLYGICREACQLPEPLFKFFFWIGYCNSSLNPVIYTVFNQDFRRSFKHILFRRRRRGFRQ
# T1 sequence (P19328 whole entry): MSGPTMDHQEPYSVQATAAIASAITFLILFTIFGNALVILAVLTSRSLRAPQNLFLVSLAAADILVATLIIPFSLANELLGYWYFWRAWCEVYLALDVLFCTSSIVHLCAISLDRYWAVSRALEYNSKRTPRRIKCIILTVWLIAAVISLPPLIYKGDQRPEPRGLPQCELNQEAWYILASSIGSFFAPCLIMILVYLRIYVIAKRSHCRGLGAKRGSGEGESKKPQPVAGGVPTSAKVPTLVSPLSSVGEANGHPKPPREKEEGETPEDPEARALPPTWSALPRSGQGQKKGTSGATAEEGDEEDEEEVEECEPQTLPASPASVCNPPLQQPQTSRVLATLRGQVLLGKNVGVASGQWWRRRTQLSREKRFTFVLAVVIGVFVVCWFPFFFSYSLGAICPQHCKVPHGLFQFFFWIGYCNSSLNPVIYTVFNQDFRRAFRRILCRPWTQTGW
# T1 sequence (P22909 whole entry): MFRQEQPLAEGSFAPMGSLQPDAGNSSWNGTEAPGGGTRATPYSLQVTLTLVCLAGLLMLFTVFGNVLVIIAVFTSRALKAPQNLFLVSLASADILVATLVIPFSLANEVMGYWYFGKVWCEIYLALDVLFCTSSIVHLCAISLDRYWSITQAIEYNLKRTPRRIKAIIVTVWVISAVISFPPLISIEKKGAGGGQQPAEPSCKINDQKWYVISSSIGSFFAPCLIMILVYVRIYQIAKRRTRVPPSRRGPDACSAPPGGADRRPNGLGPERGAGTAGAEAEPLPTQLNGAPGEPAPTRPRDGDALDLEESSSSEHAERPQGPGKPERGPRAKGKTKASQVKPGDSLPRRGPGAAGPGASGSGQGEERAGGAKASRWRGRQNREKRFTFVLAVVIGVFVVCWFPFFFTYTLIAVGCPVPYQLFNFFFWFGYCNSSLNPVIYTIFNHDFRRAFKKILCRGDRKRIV
# In short: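 Rat cortex synaptic membranes (male Wistar rats, 150-250 g; homogenized in HEPES-sucrose, spun at 1000g then 42000g, pellet washed in 3 mM K phosphate pH 7.5 with 30 min 25 °C preincubation). Displacement of [3H]p-aminoclonidine (0.1 nM), 20 min at 25 °C; filtration, scintillation counting. 8-10 concentrations in triplicate; Ki from single-site fit, nonspecific binding as fitted parameter.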
# Mus musculus [3] = organism: Mus musculus; experiment: Mouse Acetylcholine-induced Abdominal Irritant Test activity(MAIT) of the compound.; conditions: Abdomen
Structure (SMILES),ED50 (Mus musculus [1]) [mg/kg],Ki [2] [nM],ED50 (Mus musculus [3]) [mg/kg]
CCc1nc(CC)c(Cc2c[nH]cn2)s1,> 30,23,
CCc1nc(Cc2c[nH]cn2)c(C)s1,> 30,57,
CCc1nc(C(C)c2c[nH]cn2)c(CC)s1 (centres undefined),16,407,
Cc1nc(Cc2c[nH]cn2)sc1C,1.7,11,
c1nc(Cc2nc3c(s2)CCCC3)c[nH]1,> 30,110,
CCc1csc(Cc2c[nH]cn2)n1,> 30,36,
CCc1nc(CC)c(C(C)c2c[nH]cn2)s1 (centres undefined),> 30,97,
Cc1nc(Cc2c[nH]cn2)c(C)s1,> 30,38,
CCc1nc(Cc2cn[nH]n2)c(CC)s1,> 30,> 1000,
Cc1nc(C)c(C(c2ccccc2)c2c[nH]cn2)s1 (centres undefined),> 30,269,
CCc1sc(C(C)C)nc1Cc1c[nH]cn1,7.5,28,
CCCCc1nc(Cc2c[nH]cn2)c(CCCC)s1,> 30,35,
CCCc1nc(Cc2c[nH]cn2)c(CCC)s1,30,97,
CCc1nc(C(Cc2ccccc2)c2c[nH]cn2)c(CC)s1 (centres undefined),> 30,37,
CCc1sc(Cc2c[nH]cn2)nc1C,2.8,18,
CCc1nc(Cc2[nH]cnc2C)c(CC)s1 [ENTRY 68 A],,53,
CCc1nc(Cc2c[nH]cn2)sc1CC,> 30,86,
CCc1nc(Cc2c[nH]cn2)c(CC)s1,1.8,17,

Structure (SMILES),ED50 (Mus musculus [1]) [mg/kg],Ki [2] [nM],ED50 (Mus musculus [3]) [mg/kg]
CCc1nc(Cc2ncc[nH]2)c(CC)s1,> 30,> 1000,
Cc1nc(Cc2c[nH]cn2)c(C)o1,> 30,> 1000,
CCc1sc(C)nc1Cc1c[nH]cn1,2.3,10,
c1nc(Cc2nc3c(s2)CCC3)c[nH]1,> 30,28,
CCc1sc(-c2ccccc2)nc1Cc1c[nH]cn1,15,13,
CCc1sc(C(F)(F)F)nc1Cc1c[nH]cn1,20.3,320,
Cc1nc(C)c(Cc2c[nH]cn2)s1,1,8,
"Cc1cccc(C(C)c2c[nH]cn2)c1C (single isomer, unassigned) [DEXMEDETOMIDINE]",,0.015,0.09
c1ccc2sc(Cc3c[nH]cn3)nc2c1,> 30,18,
CCc1nc(Cc2c[nH]cn2)c(C(C)C)s1,25.3,235,
CCc1nc(Cc2c[nH]cn2)c(CC)o1,2.8,58,
CCc1cnc(Cc2c[nH]cn2)s1,> 30,381,
CC(C)c1nc(Cc2c[nH]cn2)c(C(C)C)s1,23.8,285,
Cc1nc(C)c(C(C)c2c[nH]cn2)s1 (centres undefined),> 30,60,
CC(C)c1nc(Cc2c[nH]cn2)c(C(C)C)o1,6.9,714,
CCc1nc(Cc2nc[nH]n2)c(CC)s1,> 30,> 1000,
CCc1nc(Cc2c[nH]cn2)sc1C,> 30,18,

# Reference: ChEMBL document CHEMBL1132495, “Alpha(2) adrenoceptor agonists as potential analgesic agents. 1. (Imidazolylmethyl)oxazoles and -thiazoles” (J Med Chem, 1999)
